Shown are actives, neighbours in structure and some others; about 2.9% of the full set was active somewhere.
S100A4 MyoIIA: inhibitors of S100A4-myosin IIA peptide binding, primary screen, biochemical, fluorescence polarization, TAMRA-MyoIIA peptide; Protein S100-A4 (Homo sapiens), P26447; inhibition, % at 10.7 µM; hit rate 0.14% among 360,000; AID 652163, 2013;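 active means mean inhibition of at least 70% across replicates, with every replicate also reaching that level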
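Assay system: human S100A4 monomer with TAMRA-labelled myosin IIA peptide / Buffer or medium: Calcium-containing HEPES buffer, pH 7.2 / Reagent: TAMRA-labelled myosin IIA heavy-chain peptide probe, 5 nM / Compound: one dose per compound / Timing: polarization read 5 min after assay mix addition, stable 5–60 min / Benchmarks: neutral control DMSO, positive control TFP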
CAL PDZ FP-1: untagged CAL PDZ binding inhibitors, primary screen, biochemical, fluorescence polarization, HTS; Golgi-associated PDZ and coiled-coil motif-containing protein (Homo sapiens), Q9HD26; purified CAL PDZ, TMR-peptide fluorescence polarization, 1 h; inhibition, % at 24.9 µM; hit rate 0.92% among 300,000; AID 602252, 2012;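 active means mean inhibition of at least 30% with at least half of replicates also reaching 30%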;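 further: 0% = DMSO neutral control and 100% = excess unlabeled competitor peptide PRC23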
ERAP1 HTS inh: human ERAP1 aminopeptidase inhibitors, primary screen, biochemical, single point, plate reader | Endoplasmic reticulum aminopeptidase 1 (Homo sapiens), Q9NZ08 | recombinant ERAP1, Leu-AMC fluorescence, 60 min | inhibition, % at 10.7 µM | hit rate 0.15% among 340,000;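 active means mean replicate inhibition of at least 30%, or all replicates individually reaching that 30% level; inactive means mean below 30% and not every replicate reaching it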;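 further: 0% = neutral control wells and 100% = L-leucinethiol positive control wells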
Target sequence (Q9NZ08 whole entry, looked up): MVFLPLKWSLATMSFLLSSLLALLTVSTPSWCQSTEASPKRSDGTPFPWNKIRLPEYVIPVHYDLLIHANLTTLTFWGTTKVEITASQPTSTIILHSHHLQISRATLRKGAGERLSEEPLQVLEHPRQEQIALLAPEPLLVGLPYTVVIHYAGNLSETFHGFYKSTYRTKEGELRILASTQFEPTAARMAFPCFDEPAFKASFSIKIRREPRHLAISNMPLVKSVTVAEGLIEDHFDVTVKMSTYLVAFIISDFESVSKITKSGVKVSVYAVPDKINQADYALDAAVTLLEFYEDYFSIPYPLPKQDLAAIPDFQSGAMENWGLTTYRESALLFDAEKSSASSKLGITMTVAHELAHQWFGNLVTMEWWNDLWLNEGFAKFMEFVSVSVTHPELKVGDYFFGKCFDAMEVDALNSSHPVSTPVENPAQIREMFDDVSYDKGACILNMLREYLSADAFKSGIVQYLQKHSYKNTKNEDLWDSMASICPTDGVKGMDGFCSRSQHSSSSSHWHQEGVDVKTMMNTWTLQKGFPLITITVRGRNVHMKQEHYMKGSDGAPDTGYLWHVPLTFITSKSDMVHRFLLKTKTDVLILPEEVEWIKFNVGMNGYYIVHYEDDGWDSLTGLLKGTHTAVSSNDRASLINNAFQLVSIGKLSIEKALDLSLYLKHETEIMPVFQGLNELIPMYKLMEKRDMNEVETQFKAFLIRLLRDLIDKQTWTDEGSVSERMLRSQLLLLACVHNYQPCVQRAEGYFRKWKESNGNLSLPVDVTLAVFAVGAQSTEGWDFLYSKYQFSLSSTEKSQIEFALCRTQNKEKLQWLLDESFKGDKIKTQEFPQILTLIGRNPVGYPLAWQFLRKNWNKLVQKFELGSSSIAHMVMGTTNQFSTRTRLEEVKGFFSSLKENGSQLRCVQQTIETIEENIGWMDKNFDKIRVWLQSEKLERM
CAL PDZ FP-2: CAL PDZ peptide-binding inhibitors, primary screen, biochemical, fluorescence polarization, Cer-tagged CAL PDZ, HTS; purified CAL PDZ, TMR-peptide fluorescence polarization, 1 h; inhibition, % at 20 µM; hit rate 0.02% among 330,000; AID 504414, 2011; Golgi-associated PDZ and coiled-coil motif-containing protein (Homo sapiens), Q9HD26;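 active means highest replicate inhibition of at least 40%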;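 further: plate controls were DMSO neutral control wells for no effect and unlabeled competitor peptide control wells for full effect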
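Test system: purified CerCALP PDZ construct; Compound dosing: one concentration, 20 µM compound; Also added: TMR-labelled reporter peptide T*-PRC34 bound in PDZ groove; Read-out: inhibition from polarization loss; Controls: unlabelled peptide and DMSO controls; Signal: FP readout, S and P plane fluorescence; Incubation: 1 h at RT.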
SIRT5 inh: SIRT5 desuccinylase inhibitors, primary screen, biochemical, fluorescence imaging, single point, set 5; Purified SirT5, succinyl-peptide AMC, trypsin-coupled fluorescence; inhibition, % at 15 µM; hit rate 1.1% among 330,000; in the data active means inhibition above about 15%
DENV2 CPE rescue: inhibitors of DENV2 cytopathic effect, primary screen, cell-based, plate reader, single concentration; hit rate 1.7% among 350,000; AID 651640, 2012; CPE inhibition, % at 9.99 µM; DENV2-infected cells, cytopathic effect rescue; in the data active means CPE inhibition above about 20%, passing the limit was not always enough; tested in BHK-21 cells;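 further: 0% = median of neutral control wells and 100% = median of positive control wells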
* hit, by the source's call; u = inconclusive; x = no result shown; ! = not active in a repeat.

SMILES	S100A4 MyoIIA	CAL PDZ FP-1	ERAP1 HTS inh	CAL PDZ FP-2	SIRT5 inh	DENV2 CPE rescue
C[C@H]1CN([C@@H](C)CO)C(=O)c2cc(C#CC3CCCC3)cnc2O[C@@H]1CN(C)C(=O)C1CCCCC1	u	x	-3.1	x	12.7	-1.7
CN1C(=O)c2cc(NS(=O)(=O)c3cccc(F)c3)ccc2OC[C@H]2O[C@H](CC(=O)O)CC[C@H]21	-3.1	x	-2.5	x	4.0	-12.2
O=C(Nc1ccccc1C(=O)N1CCN(c2ccccc2)CC1)c1ccco1	x	46.5*	x	-0.5	x	x
C[C@H](NC(=O)C[C@@H]1CC[C@@H](NC(=O)c2cccnc2)[C@H](CO)O1)c1ccccc1	-3.9	x	-1.5	x	0.8	-3.9
Cc1nn(-c2ccccc2)c2[nH]c(=O)cc(C(F)(F)F)c12	2.0	-2.2	-3.7	-3.7	76.4*	-4.8
OCC1CCCCN1C(=S)NCc1ccco1 (centres undefined)	0.6	64.3*	-3.2	0.1	2.1	-1.9
Cc1noc(C)c1NC(=O)Nc1ccc2c(c1)C(=O)N([C@H](C)CO)C[C@@H](C)[C@@H](CN(C)C(=O)Nc1ccccc1)OCCCC[C@@H](C)O2	-7.8	x	0.0	x	-4.0	22.6*
COc1ccccc1C(=O)N1C[C@@H]2[C@H](c3ccccc31)[C@H](CO)N2Cc1ccc(F)cc1	x	x	x	x	x	3.6
CC1Cc2ccccc2N1S(=O)(=O)c1cccc(C(=O)Nc2cccnc2)c1 (centres undefined)	2.2	33.7*	2.9	x	-1.6	4.7
CCCNC(=O)C[C@@H]1CC[C@H]2[C@@H](COc3ccc(NC(=O)Nc4cccc(C)c4)cc3C(=O)N2C)O1	u	x	0.8	x	-2.8	3.2
C[C@@H]1CN([C@@H](C)CO)C(=O)Cc2cc(NC(=O)CCN3CCOCC3)ccc2O[C@@H]1CN(C)C	127.9*	x	2.5	x	2.6	-2.1
Cc1ccc(/C=C2/C(=O)ON=C2c2ccccc2)o1	-10.8	-5.9	x	-0.8	x	41.7*
C[C@@H]1CN([C@@H](C)CO)C(=O)Cc2cc(NC(=O)Nc3ccccc3)ccc2O[C@@H]1CN(C)C(=O)NC1CCCCC1	-7.8	x	-3.1	x	-3.0	u
COc1ccccc1CC(=O)NCc1nn(-c2ccccc2)nc1C	-8.8	64.8*	-2.9	1.0	-3.7	-2.3
CO[C@@H]1CN(C)C(=O)c2ccc(NC(C)=O)cc2OC[C@@H](C)N(C(=O)C2CCC2)C[C@@H]1C	2.5	x	-0.8	x	2.5	-8.7
CC(C)NC(=O)Nc1ccc2c(c1)C(=O)N(C)[C@H]1CC[C@H](CC(=O)Nc3ccccc3Cl)O[C@@H]1CO2	-37.2	x	-0.3	x	-1.6	-0.4
[N-]=C=C1C(=O)NC(=O)C([n+]2ccc(-c3ccncc3)cc2)C1c1ccccc1C(F)(F)F (centres undefined)	8.7	-3.8	-2.8	1.2	-4.4	-0.9
COc1ccc(NC(=O)Nc2ccc3c(c2)C(=O)N([C@H](C)CO)C[C@@H](C)[C@@H](CN(C)Cc2ccc(C(=O)O)cc2)OCCCC[C@@H](C)O3)cc1	10.3	x	-15.0	x	1.6	3.2
CCO[C@H]1OC(C(=O)NC2CC2)=C[C@@H](c2ccc(C(F)(F)F)cc2)[C@@H]1CCCO	6.7	8.2	4.0	0.0	8.3	24.8*!
CCN(CC(=O)NCc1cccs1)C(=O)c1ccccc1Cl	-4.0	51.8*	0.3	-0.9	3.2	2.0
Cc1noc(C)c1NC(=O)Nc1ccc2c(c1)C(=O)N([C@@H](C)CO)C[C@@H](C)[C@@H](CN(C)Cc1ccccc1)OCCCC[C@@H](C)O2	-4.0	x	4.7	x	6.5	88.8*
C[C@@H]1CCCCO[C@@H](CN(C)CC2CCCCC2)[C@H](C)CN([C@H](C)CO)C(=O)c2cc(NC(=O)Nc3cccc4ccccc34)ccc2O1	-48.7	x	-2.8	x	6.1	118.1*
O=C(Nc1ccc(S(=O)(=O)Nc2nccs2)cc1)C1CC(=O)N(c2ccc(Cl)cc2)C1 (centres undefined)	1.4	-4.6	1.9	-3.0	9.2	0.6
COc1cccc(CNC(=O)C[C@@H]2CC[C@H](NC(C)=O)[C@@H](CO)O2)c1	-2.5	x	1.6	x	4.1	0.0
Cn1cnc(S(=O)(=O)N[C@H]2CC[C@@H](CC(=O)Nc3ccccc3)O[C@@H]2CO)c1	-8.0	x	0.1	x	34.4*	-2.1
SMILES	S100A4 MyoIIA	CAL PDZ FP-1	ERAP1 HTS inh	CAL PDZ FP-2	SIRT5 inh	DENV2 CPE rescue
O=S(=O)(Nc1cc(Sc2ncn[nH]2)c(O)c2ccccc12)c1ccccc1	5.0	3.6	56.1*	7.8	1.4	3.3
CC1CC(C)CN(C(=O)/C=C/c2ccc([N+](=O)[O-])s2)C1 (centres undefined)	-1.2	x	2.1	0.3	-2.0	-4.4
CC1=Nc2ccc(C)cc2/C1=C/c1c(N)n2c(S(=O)(=O)C(C)C)nsc2nc1=O	0.0	-2.2	-3.2	-3.6	19.3*	-3.0
CCCn1c(O)c(/C=C2\C=NN=C2c2ccccc2)sc1=S	x	x	x	-0.7	x	x
COc1ccc(C(=O)C[C@@H]2OC[C@H](C)N2S(=O)(=O)c2ccc(C)cc2)cc1OC	-1.0	x	-4.4	x	0.0	56.9*
CCc1nc(Cl)c(C#N)c2c1CCCC2	-2.3	-1.4	2.7	-2.0	-2.2	2.1
CCC(=O)N1C[C@@H](C)[C@@H](OC)CN(C)C(=O)c2ccc(NC(=O)Nc3ccc(Cl)cc3)cc2OC[C@H]1C	-17.2	x	x	x	1.6	80.5*
COc1ccc(C(=O)NCC(=O)OCC(=O)Nc2sccc2C#N)cc1OC	-8.9	61.5*	x	0.0	x	2.3
CC1CCc2cc(F)cc3c(=O)c(C(=O)O)cn1c23 (centres undefined)	-4.1	-1.0	38.5*	-0.7	2.0	-4.4
C[C@@H]1CN([C@@H](C)CO)C(=O)c2cccc(NC(=O)Nc3ccc(F)cc3)c2O[C@H]1CN(C)S(C)(=O)=O	-2.8	x	1.6	x	-4.8	-3.4
C[C@@H](CO)NC(=O)c1ccc2c3n(nc2c1)-c1ccccc1CO3	-6.4	-0.7	x	-2.3	x	39.8*
COc1ccc2c3c(n(C)c2c1)[C@H](CO)N(S(C)(=O)=O)CC31CCN(C(=O)c2ccccn2)CC1	x	x	x	x	x	77.3*
C[C@@H]1CN([C@H](C)CO)C(=O)c2cc(NC(=O)c3ccncc3)ccc2O[C@@H](C)CCCCO[C@@H]1CN(C)Cc1ccc(C(F)(F)F)cc1	10.1	x	-2.4	x	11.3	2.3
O=C(CCN1CCCCC1)N[C@H]1CC[C@@H](CCNS(=O)(=O)c2ccc(F)cc2)O[C@H]1CO	-3.6	x	1.7	x	-0.9	25.3*
COc1ccccc1-c1ccc2c(c1)O[C@@H](CN(C)S(=O)(=O)c1ccc(F)cc1)[C@H](C)CN([C@@H](C)CO)S2(=O)=O	-22.2	x	-2.8	x	11.4	9.0
COC(=O)C[C@H]1C[C@@H]2c3cc(NC(=O)Nc4ccc(C(F)(F)F)cc4)ccc3O[C@@H]2[C@@H](CO)O1	10.7	x	3.9	x	4.4	8.5
